HTRA1 inhibitor = HTRA1 (human) protease inhibition; Q92743; recombinant HTRA1, FP-rhodamine activity-based probe, fluorescence polarization; inhibition, % at 5.96 µM; 0.5% of 340,000 active; AID 504803; in the data active = inhibition above about 36%;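 also: 0% = enzyme with DMSO and 100% = wells lacking enzyme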
ABHD4 inh = ABHD4 (mouse) inhibition, primary FP screen | Q8VD66 | purified mABHD4, FP-Rh probe fluorescence polarization | inhibition, % at 8.92 µM | 0.54% of 370,000 active | AID 720543;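 active = inhibition exceeding the mean over every tested compound plus 3 SD, cut at about 30% in these data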;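 also: 0% = plate median of compound wells and 100% = S159A mutant with DMSO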
Target sequence (Q8VD66 whole entry, looked up): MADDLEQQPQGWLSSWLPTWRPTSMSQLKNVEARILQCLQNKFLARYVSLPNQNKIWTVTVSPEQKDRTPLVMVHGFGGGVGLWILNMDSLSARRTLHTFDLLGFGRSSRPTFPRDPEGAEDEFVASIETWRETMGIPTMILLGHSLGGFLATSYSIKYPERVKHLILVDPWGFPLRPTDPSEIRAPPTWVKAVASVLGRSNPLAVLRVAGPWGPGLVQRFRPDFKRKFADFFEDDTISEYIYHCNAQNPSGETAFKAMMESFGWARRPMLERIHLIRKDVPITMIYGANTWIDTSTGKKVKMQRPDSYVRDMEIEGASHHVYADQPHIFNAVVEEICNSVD
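Test system: mABHD4 protein; Read-out basis: % inhibition; Incubation: 45 min + 60 min at 25 °C; Repeats: single replicate; Technique: fluorescence polarization with parallel and perpendicular emission, 525/598 nm; Compound: 8.92 µM, single dose; Benchmarks: full inhibition S159A mutant plus DMSO, zero as sample-well median.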
SIAE inh = human SIAE inhibition, primary screen; Q9HAT2; 0.69% of 370,000 active; inhibition, % at 9.66 µM; SIAE FP-Rh probe binding, fluorescence polarization;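 active = inhibition above a cutoff: mean of compounds within the control limits plus 3 SD of those, cut at about 17% in these data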;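 also: 0% = plate median of compound wells and 100% = probe without SIAE protein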
PME-1 inh = PME-1 (human) inhibition | Q9Y570 | recombinant PME-1, FP-Rh probe fluorescence polarization | inhibition, % at 5.9 µM | 0.53% of 320,000 active | AID 2130;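 active = inhibition above the campaign mean of all compounds plus 3 SD, cut at about 26% in these data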;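 also: competitive labeling of PME-1 active site by serine hydrolase directed probe; 0% = PME-1 with DMSO and 100% = wells lacking PME-1 enzyme; inhibitors block probe labeling so polarization falls and inhibition rises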
Fam108B inh = counter-screen for RBBP9 inhibitors: inhibitors of mouse Fam108B; recombinant Fam108B, FP-Rh probe fluorescence polarization; inhibition, % at 9.51 µM; 0.33% of 300,000 active; AID 1947;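 active = inhibition above the screen mean inhibition plus 3 SD, computed separately per campaign, cut at about 18% in these data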;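 also: inhibitors lower polarization as less probe binds the enzyme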
TCR CD3 inh = blocks the human TCR-CD3 interaction; TAMRA-labeled TCR probe fluorescence, biochemical; inhibition, % at 9.4 µM; 0.37% of 360,000 active; AID 651800; in the data active = inhibition above about 19%;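 also: recombinant mutant TCR 2C K166C tagged with TAMRA read by polarization; 0% = receptor in buffer alone and 100% = receptor with positive control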
Fam108b inh conf = confirmation of mouse Fam108b serine hydrolase inhibitors | inhibition, % at 9.51 µM | recombinant Fam108b, FP-Rh probe fluorescence polarization | shares compounds with Fam108B inh | 44% of 930 active;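 active = inhibition above a limit from the primary screen, the mean over all compounds plus 3 SD, cut at about 19% in these data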;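 also: 0% = median of active Fam108b wells and 100% = catalytically dead S170A mutant; inhibitors free the probe so polarization falls as inhibition rises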
Fam108b ABPP HTS = inhibits mouse Fam108b in gel-based ABPP | shares compounds with Fam108B inh | 44% of 260 active | recombinant Fam108b, fluorophosphonate probe | AID 588649 | inhibition, % at 20 µM; in the data active = inhibition above about 40%
HTRA1 inh conf = HTRA1 (human) inhibition, confirmation. inhibition, % at 5.96 µM. shares compounds with HTRA1 inhibitor. 66% of 1,600 active. recombinant HTRA1, FP-rhodamine activity-based probe, fluorescence polarization;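 active = mean inhibition over three repeats above a set limit taken from the earlier primary screen, cut at about 37% in these data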;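 also: 0% = HTRA1 with DMSO and 100% = wells lacking HTRA1; inhibitors block probe binding so polarization drops and inhibition rises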
* hit, by the source's call. The list is not random: actives were taken first. Their share in the collection is about 1.8%.

`COc1cccc(N=Nc2ccc3ccccc3c2O)c1` gave HTRA1 inhibitor 6, ABHD4 inh 8, SIAE inh -2, PME-1 inh 7, Fam108B inh 19*, TCR CD3 inh -10 and Fam108b inh conf 5.
For Oc1ccc(/C=N/Nc2cccc3cccnc23)c(O)c1 the results were HTRA1 inhibitor 47*, ABHD4 inh 29, SIAE inh 7, PME-1 inh 36*, Fam108B inh 21*, TCR CD3 inh -5, Fam108b inh conf 21* and HTRA1 inh conf 33.
Fc1ccccc1NC(=S)NCc1ccc2c(c1)OCO2 was read as HTRA1 inhibitor 7, ABHD4 inh 3, SIAE inh 3, PME-1 inh 1, Fam108B inh -1 and TCR CD3 inh -3.
For COc1cc2c(cc1NC(=O)Nc1cccc(C)c1)oc1ccccc12 the results were HTRA1 inhibitor 2, ABHD4 inh -2, SIAE inh 9, PME-1 inh 36*, Fam108B inh 22*, TCR CD3 inh -7 and Fam108b inh conf 8.
`N#C/C(=N\Nc1ccc(S(=O)(=O)N2CCOCC2)cc1)C(N)=S` gave HTRA1 inhibitor 2, ABHD4 inh 12, SIAE inh 5, PME-1 inh 6, Fam108B inh 4 and TCR CD3 inh 6.
CCn1c(CSc2nccn2C)nc2cc(C(=O)O)ccc21 was read as HTRA1 inhibitor 38*, PME-1 inh 25, Fam108B inh 20*, Fam108b inh conf 59*, Fam108b ABPP HTS 0 and HTRA1 inh conf 48*.
Screening O=C(O)c1ccc(N/N=C/C2=C(N3CCOCC3)C(=C\c3ccccc3)/CC2)cc1 returned HTRA1 inhibitor 10, ABHD4 inh 27, SIAE inh 17, PME-1 inh 4, Fam108B inh 19*, TCR CD3 inh -6 and Fam108b inh conf 22*.
`CC(=O)Nc1ccc(NC2=CC(=NS(=O)(=O)c3cccs3)c3ccccc3C2=O)cc1` gave Fam108b ABPP HTS 20.
`Cc1cc2c(N=O)c(NO)ccc2[nH]1` gave HTRA1 inhibitor 40*, PME-1 inh 49*, Fam108B inh 33*, Fam108b inh conf 10 and HTRA1 inh conf 74*.
Screening CCOC(=O)C1CCCN(C(=O)c2ccc(NS(=O)(=O)c3ccc4[nH]c(=O)[nH]c4c3)cc2)C1 (configuration not stated) returned HTRA1 inhibitor -10, ABHD4 inh 4, SIAE inh -1 and TCR CD3 inh -2.
For CC(COc1cc(F)cc(F)c1)CN1CCC(C(O)(c2ccccc2)c2ccccc2)CC1 (configuration not stated) the results were ABHD4 inh -2 and SIAE inh -9.
`COc1ccc(-c2nc3cc(C)ccn3c2NCc2ccc3c(c2)OCO3)cc1` gave HTRA1 inhibitor 6, ABHD4 inh -5, SIAE inh 3, PME-1 inh 9, Fam108B inh 2 and TCR CD3 inh 0.
O=C(Cc1n[nH]c(=O)[nH]c1=O)N/N=C/c1c(O)ccc2ccccc12 was read as HTRA1 inhibitor 10, ABHD4 inh 3, SIAE inh -3, PME-1 inh 0, Fam108B inh -3 and TCR CD3 inh 1.
For Nc1cc2[nH]c(=O)c3ccccc3c2cc1[N+](=O)[O-] the results were HTRA1 inhibitor 5, ABHD4 inh 9, SIAE inh -1 and TCR CD3 inh 5.
For COC(=O)c1sc(S(=O)(=O)Nc2c(C)nn(C)c2C)c(C(=O)OC)c1C the results were HTRA1 inhibitor 8, ABHD4 inh 4, SIAE inh 1 and TCR CD3 inh -2.
For C=CC[C@@]1(c2ccccc2)Oc2ccccc2-c2nc3ccccc3nc21 the results were ABHD4 inh -11 and SIAE inh -5.
For Oc1ccc(F)c2cccnc12 the results were HTRA1 inhibitor 24, ABHD4 inh 1, SIAE inh 1, PME-1 inh 2, Fam108B inh 1 and TCR CD3 inh 1.
`N#CC1=C(N)C(C#N)(C#N)C(c2cccnc2)C2CCCC=C12` (configuration not stated) gave PME-1 inh 9 and Fam108B inh 1.
Screening COc1ccc([C@H]2CC(=O)C[C@@H](CCn3cc(CCc4ccccc4)nn3)O2)cc1 returned ABHD4 inh 0, SIAE inh -6 and TCR CD3 inh 1.
Screening CCOC(=O)C1Nc2ccc(OC(F)(F)F)cc2C2C=CCC12 (configuration not stated) returned HTRA1 inhibitor 58*, ABHD4 inh 11, SIAE inh 6, PME-1 inh 7, Fam108B inh 8, TCR CD3 inh -1 and HTRA1 inh conf 55*.
CCOC(=O)/C(=N\Nc1ccc(OC)cc1)c1csc(Nc2ccccc2)n1 was read as HTRA1 inhibitor 43*, ABHD4 inh 13, SIAE inh 15, PME-1 inh 11, Fam108B inh 23*, TCR CD3 inh 5, Fam108b inh conf 10 and HTRA1 inh conf 28.
Screening Brc1csc(/C=N/Nc2nc3ccccc3s2)c1 returned HTRA1 inhibitor 40*, ABHD4 inh 28, SIAE inh 15, PME-1 inh 31*, Fam108B inh 32*, TCR CD3 inh -8, Fam108b inh conf 37* and HTRA1 inh conf 36.
`O=C(Nc1ccc(Cl)cc1)Nc1ccc2c(c1)N1CCN=C1S2` gave HTRA1 inhibitor 10, ABHD4 inh 5, SIAE inh 19*, PME-1 inh 20, Fam108B inh 22*, TCR CD3 inh -15 and Fam108b inh conf 10.
CCn1c(=O)c(C(=O)CN2c3ccccc3CC2C)c(N)n(Cc2ccccc2)c1=O (configuration not stated) was read as HTRA1 inhibitor 38*, ABHD4 inh 11, SIAE inh 4, PME-1 inh 0, Fam108B inh 1, TCR CD3 inh -4 and HTRA1 inh conf 6.

Screening results: PubChem, The Scripps Research Institute Molecular Screening Center
